From ChEMBL document CHEMBL1153794, “Oleanane-type triterpenoids from Aceriphyllum rossii and their cytotoxic activity” (J Nat Prod, 2009)
pIC50: −log10 of the molar value.

Tests used:
MCF7 = assay: Cytotoxic activity against human MCF7 cells after 48 hrs by MTT assay; format: functional, cell-based; settings: MCF7, 48 h
Method in brief: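 Modified MTT assay. Viable cells seeded at 1 × 10^4 per well in growth medium and incubated at 37 °C, 5% CO2. Samples dissolved in DMSO and diluted in growth medium to final concentrations of 5.0–150 µM. Optical density read on a microplate reader; IC50 values derived.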

[1] = Cytotoxicity activity against mouse LLC cells after 48 hrs by MTT assay; settings: Lewis lung carcinoma

Row | SMILES | pIC50 (MCF7) | pIC50 [1]
1 | CC1(C)CC[C@]2(C)CC[C@]3(C(=O)O)C(=CC[C@@H]4[C@@]5(C)CC[C@@H](O)[C@@](C)(C=O)[C@@H]5CC[C@]43C)[C@@H]2C1 | 4.33 | 4.41
2 | C[C@@]1(C(=O)O)CC[C@]2(C)CC[C@]3(C)C(=CC[C@@H]4[C@@]5(C)CC[C@@H](O)[C@@](C)(C(=O)O)[C@@H]5CC[C@]43C)[C@@H]2C1 | 4.20 | 4.32
3 | CC(=O)O[C@@H]1CC[C@@]2(C)[C@@H](CC[C@]3(C)[C@@H]2CC=C2[C@@H]4CC(C)(C)CC[C@]4(C)CC[C@]23C(=O)O)[C@]1(C)C(=O)O | 4.23 | < 3.82
4 | CC1(C)CC[C@]2(C)CC[C@]3(C(=O)O)C(=CC[C@@H]4[C@@]5(C)CC[C@@H](OC(=O)/C=C/c6ccc(O)c(O)c6)C(C)(C)[C@@H]5CC[C@]43C)[C@@H]2C1 | < 3.82 | < 3.82
5 | CC(=O)O[C@@H]1CC[C@@]2(C)[C@@H](CC[C@]3(C)[C@@H]2CC=C2[C@@H]4C[C@](C)(C(=O)O)CC[C@]4(C)CC[C@]23C)[C@]1(C)C(=O)O | < 3.82 | < 3.82
6 | C[C@@]1(C(=O)O)CC[C@]2(C)CC[C@]3(C)C(=CC[C@@H]4[C@@]5(C)CC[C@H](O)[C@@](C)(C(=O)O)[C@@H]5CC[C@]43C)[C@@H]2C1 | < 3.82 | < 3.82
7 | CC1(C)CC[C@]2(C)CC[C@]3(C(=O)O)C(=CC[C@@H]4[C@@]5(C)CC[C@H]6OC(C)(C)OC[C@@]6(C)[C@@H]5CC[C@]43C)[C@@H]2C1 | < 3.82 | < 3.82
8 | C[C@@]1(C(=O)O)CC[C@]2(C)CC[C@]3(C)C(=CC[C@@H]4[C@@]5(C)CC[C@H](O)[C@@](C)(CO)[C@@H]5CC[C@]43C)[C@@H]2C1 | 3.97 | < 3.82
9 | CC1(C)CC[C@]2(C)CC[C@]3(C(=O)O)C(=CC[C@@H]4[C@@]5(C)CCC(=O)C(C)(C)[C@@H]5CC[C@]43C)[C@@H]2C1 | 4.27 | < 3.82
10 | CC1(C)CC[C@]2(C)CC[C@]3(C(=O)O)C(=CC[C@@H]4[C@@]5(C)CCC(=O)[C@@](C)(CO)[C@@H]5CC[C@]43C)[C@@H]2C1 | 4.41 | 5.18
11 | CC1(C)[C@@H](O)CC[C@]2(C)[C@H]3CC=C4[C@@H]5C[C@](C)(C(=O)O)CC[C@]5(C)CC[C@@]4(C)[C@]3(C)CC[C@@H]12 | < 3.82 | 4.78
12 | CC1(C)CC[C@]2(C)CC[C@]3(C(=O)O)C(=CC[C@@H]4[C@@]5(C)CC[C@H](O)C(C)(C)[C@@H]5CC[C@]43C)[C@@H]2C1 | < 3.82 | 5.12
13 | CC1(C)CC[C@]2(C)CC[C@]3(C(=O)O)C(=CC[C@@H]4[C@@]5(C)CC[C@@H](O)[C@@](C)(CO)[C@@H]5CC[C@]43C)[C@@H]2C1 [ACERIPHYLLIC ACID A] | < 3.82 | 5.08
14 | CC1(C)CC[C@]2(C(=O)O)CC[C@]3(C)C(=CC[C@@H]4[C@@]5(C)CC[C@H](O)C(C)(C)[C@@H]5CC[C@]43C)[C@@H]2C1 [OLEANOLIC_ACID] | < 3.82 | < 3.82
